# From ChEMBL document CHEMBL1134439, “Radioiodinated styrylbenzenes and thioflavins as probes for amyloid aggregates” (J Med Chem, 2001)
# Key:
# Mus musculus [1] = assay: Biodistribution was measured in mice spleen 30 minutes after intravenous injection of [125I]-labeled styrylbenzene.; assay type: ADME, organism-based; settings: in vivo, 0.5 h
# Summary of the method: (§1)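 ICR mice (2-3 months old, 20-30 g) under ether anesthesia; 0.15 mL saline containing 5-10 µCi ¹²⁵I tracer injected into tail vein. Sacrifice by cardiac excision at set times; organs removed, weighed, γ-counted. Expressed as % dose per organ versus diluted aliquots of injectate. Mean of three or four mice ± SD.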
# Mus musculus [2] = assay: Biodistribution was measured in mice lung 30 minutes after intravenous injection of [125I]-labeled styrylbenzene.; assay type: ADME, organism-based; settings: in vivo, 0.5 h
# Summary of the method: (§2)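 ICR mice (2-3 months old, 20-30 g) under ether anesthesia received 5-10 µCi ¹²⁵I tracer in 0.15 mL saline by tail-vein injection. Animals were killed by cardiac excision at set times post-injection. Organs were removed, weighed and γ-counted. Values are % dose per organ against diluted injectate aliquots, taking blood and muscle as 7% and 40% of body weight. Mean of 3-4 mice ± SD.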
# Mus musculus [3] = assay: Biodistribution was measured in mice muscle 6 hours after intravenous injection of [125I]-labeled styrylbenzene.; assay type: ADME, organism-based, Muscle tissue; settings: in vivo; summary of the method: as §2
# Mus musculus [4] = assay: Biodistribution was measured in mice muscle 60 minutes after intravenous injection of [125I]-labeled styrylbenzene.; assay type: ADME, organism-based, Muscle tissue; settings: in vivo, 1 h; summary of the method: as §2
# Mus musculus [5] = assay: Biodistribution was measured in mice lung 6 hours after intravenous injection of [125I]-labeled styrylbenzene.; assay type: ADME, organism-based; settings: in vivo, in the assay text read “thioflavin” for “styrylbenzene”; summary of the method: as §2
# Mus musculus [6] = assay: Biodistribution was measured in mice brain 6 hours after intravenous injection of [125I]-labeled styrylbenzene; assay type: ADME, organism-based; settings: in vivo; summary of the method: as §2
# Mus musculus [7] = assay: Biodistribution was measured in mice brain 30 minutes after intravenous injection of [125I]-labeled styrylbenzene; assay type: ADME, organism-based; settings: in vivo, 0.5 h; summary of the method: as §2
# Mus musculus [8] = assay: Biodistribution was measured in mice blood 2 minutes after intravenous injection of [125I]-labeled styrylbenzene.; assay type: ADME, organism-based; settings: in vivo; summary of the method: as §2
# Mus musculus [9] = assay: Biodistribution was measured in mice heart 24 hours after intravenous injection of [125I]-labeled styrylbenzene.; assay type: ADME, organism-based; settings: in vivo; summary of the method: as §2
# Mus musculus [10] = assay: Biodistribution was measured in mice heart 60 minutes after intravenous injection of [125I]-labeled styrylbenzene.; assay type: ADME, organism-based; settings: in vivo, 1 h; summary of the method: as §2
# Mus musculus [11] = assay: Biodistribution was measured in mice spleen 2 minutes after intravenous injection of [125I]-labeled styrylbenzene.; assay type: ADME, organism-based; settings: in vivo; summary of the method: as §2
# Mus musculus [12] = assay: Biodistribution was measured in mice blood 6 hours after intravenous injection of [125I]-labeled styrylbenzene.; assay type: ADME, organism-based; settings: in vivo; summary of the method: as §2
# Mus musculus [13] = assay: Biodistribution was measured in mice muscle 30 minutes after intravenous injection of [125I]-labeled styrylbenzene.; assay type: ADME, organism-based, Muscle tissue; settings: in vivo, 0.5 h; summary of the method: as §2
# Mus musculus [14] = assay: Biodistribution was measured in mice brain 2 minutes after intravenous injection of [125I]-labeled styrylbenzene; assay type: ADME, organism-based; settings: in vivo, in the assay text read “thioflavin” for “styrylbenzene”; summary of the method: as §2
# Mus musculus [15] = assay: Biodistribution was measured in mice heart 6 hours after intravenous injection of [125I]-labeled styrylbenzene.; assay type: ADME, organism-based; settings: in vivo; summary of the method: as §2
# Mus musculus [16] = assay: Biodistribution was measured in mice liver 2 minutes after intravenous injection of [125I]-labeled styrylbenzene.; assay type: ADME, organism-based; settings: in vivo; summary of the method: as §2
# Mus musculus [17] = assay: Biodistribution was measured in mice skin 6 hours after intravenous injection of [125I]-labeled styrylbenzene.; assay type: ADME, organism-based, Zone of skin; settings: in vivo; summary of the method: as §2
# Mus musculus [18] = assay: Biodistribution was measured in mice liver 30 minutes after intravenous injection of [125I]-labeled styrylbenzene.; assay type: ADME, organism-based; settings: in vivo, 0.5 h; summary of the method: as §2
# Mus musculus [19] = assay: Biodistribution was measured in mice skin 60 minutes after intravenous injection of [125I]-labeled styrylbenzene.; assay type: ADME, organism-based, Zone of skin; settings: in vivo, 1 h; summary of the method: as §2
# Mus musculus [20] = assay: Biodistribution was measured in mice brain 60 minutes after intravenous injection of [125I]-labeled styrylbenzene; assay type: ADME, organism-based; settings: in vivo, 1 h; summary of the method: as §2
# Mus musculus [21] = assay: Biodistribution was measured in mice kidney 6 hours after intravenous injection of [125I]-labeled styrylbenzene.; assay type: ADME, organism-based; settings: in vivo; summary of the method: as §2
# Mus musculus [22] = assay: Biodistribution was measured in mice lung 2 minutes after intravenous injection of [125I]-labeled styrylbenzene.; assay type: ADME, organism-based; settings: in vivo; summary of the method: as §2
# Mus musculus [23] = assay: Biodistribution was measured in mice muscle 24 hourss after intravenous injection of [125I]-labeled styrylbenzene.; assay type: ADME, organism-based, Muscle tissue; settings: in vivo; summary of the method: as §2
# Mus musculus [24] = assay: Biodistribution was measured in mice skin 30 minutes after intravenous injection of [125I]-labeled styrylbenzene.; assay type: ADME, organism-based, Zone of skin; settings: in vivo, 0.5 h; summary of the method: as §2
# Mus musculus [25] = assay: Biodistribution was measured in mice heart 2 minutes after intravenous injection of [125I]-labeled styrylbenzene.; assay type: ADME, organism-based; settings: in vivo; summary of the method: as §2
# Mus musculus [26] = assay: Biodistribution was measured in mice blood 60 minutes after intravenous injection of [125I]-labeled styrylbenzene.; assay type: ADME, organism-based; settings: in vivo, 1 h; summary of the method: as §2
# Mus musculus [27] = assay: Biodistribution was measured in mice kidney 60 minutes after intravenous injection of [125I]-labeled styrylbenzene.; assay type: ADME, organism-based; settings: in vivo, 1 h; summary of the method: as §2
# Mus musculus [28] = assay: Biodistribution was measured in mice blood 24 hours after intravenous injection of [125I]-labeled styrylbenzene.; assay type: ADME, organism-based; settings: in vivo; summary of the method: as §2
# Mus musculus [29] = assay: Biodistribution was measured in mice muscle 2 minutes after intravenous injection of [125I]-labeled styrylbenzene.; assay type: ADME, organism-based, Muscle tissue; settings: in vivo, in the assay text read “thioflavin” for “styrylbenzene”; summary of the method: as §2
# Mus musculus [30] = assay: Biodistribution was measured in mice heart 30 minutes after intravenous injection of [125I]-labeled styrylbenzene.; assay type: ADME, organism-based; settings: in vivo, 0.5 h; summary of the method: as §2
# Mus musculus [31] = assay: Biodistribution was measured in mice spleen 60 minutes after intravenous injection of [125I]-labeled styrylbenzene.; assay type: ADME, organism-based; settings: in vivo, 1 h; summary of the method: as §1
# Mus musculus [32] = assay: Biodistribution was measured in mice liver 6 hours after intravenous injection of [125I]-labeled styrylbenzene.; assay type: ADME, organism-based; settings: in vivo, in the assay text read “thioflavin” for “styrylbenzene”; summary of the method: as §2
# Mus musculus [33] = assay: Biodistribution was measured in mice kidney 24 hours after intravenous injection of [125I]-labeled styrylbenzene.; assay type: ADME, organism-based; settings: in vivo; summary of the method: as §2
# Mus musculus [34] = assay: Biodistribution was measured in mice blood 30 minutes after intravenous injection of [125I]-labeled styrylbenzene.; assay type: ADME, organism-based; settings: in vivo, 0.5 h; summary of the method: as §2
# Mus musculus [35] = assay: Biodistribution was measured in mice skin 2 minutes after intravenous injection of [125I]-labeled styrylbenzene.; assay type: ADME, organism-based, Zone of skin; settings: in vivo; summary of the method: as §2
# Mus musculus [36] = assay: Biodistribution was measured in mice lung 60 minutes after intravenous injection of [125I]-labeled styrylbenzene.; assay type: ADME, organism-based; settings: in vivo, 1 h; summary of the method: as §2
# Mus musculus [37] = assay: Biodistribution was measured in mice kidney 2 minutes after intravenous injection of [125I]-labeled styrylbenzene.; assay type: ADME, organism-based; settings: in vivo; summary of the method: as §2
# Mus musculus [38] = assay: Biodistribution was measured in mice kidney 30 minutes after intravenous injection of [125I]-labeled styrylbenzene.; assay type: ADME, organism-based; settings: in vivo, 0.5 h; summary of the method: as §2
# Mus musculus [39] = assay: Biodistribution was measured in mice liver 60 minutes after intravenous injection of [125I]-labeled styrylbenzene.; assay type: ADME, organism-based; settings: in vivo, 1 h; summary of the method: as §2
# Mus musculus [40] = assay: Biodistribution was measured in mice brain 24 hours after intravenous injection of [125I]-labeled styrylbenzene; assay type: ADME, organism-based; settings: in vivo, in the assay text read “thioflavin” for “styrylbenzene”; summary of the method: as §2
# Mus musculus [41] = assay: Biodistribution was measured in mice lung 24 hours after intravenous injection of [125I]-labeled styrylbenzene.; assay type: ADME, organism-based; settings: in vivo, in the assay text read “thioflavin” for “styrylbenzene”; summary of the method: as §2
# [42] = biological target: Amyloid-beta precursor protein (Homo sapiens, UniProt P05067); assay: Inhibition constant for aggregates of amyloid beta compared to [125I]IMSB
# Summary of the method: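 Aβ(1-40) or Aβ(1-42) aggregated at 0.5 or 0.25 mg/mL respectively in pH 7.4 buffer (10 mM sodium phosphate, 1 mM EDTA), 37 °C, 36-42 h with shaking. Competition against ¹²⁵I radioligand with fibrils 10-50 nM (final), 10% EtOH, 1 mL. Incubation 3 h room temperature. Bound ligand collected by GF/B filtration, γ-counted. Ki by nonlinear regression. Mean ± SEM, three experiments in duplicate.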
# Mus musculus [43] = assay: Biodistribution was measured in mice skin 24 hours after intravenous injection of [125I]-labeled styrylbenzene.; assay type: ADME, organism-based, Zone of skin; settings: in vivo; summary of the method: as §2
# Mus musculus [44] = assay: Biodistribution was measured in mice spleen 24 hours after intravenous injection of [125I]-labeled styrylbenzene.; assay type: ADME, organism-based; settings: in vivo
# Mus musculus [45] = assay: Biodistribution was measured in mice spleen 6 hours after intravenous injection of [125I]-labeled thioflavin.; settings: in vivo
# Mus musculus [46] = assay: Biodistribution was measured in mice liver 24 hours after intravenous injection of [125I]-labeled styrylbenzene.; assay type: ADME, organism-based; settings: in vivo; summary of the method: as §2
# Sequence of Amyloid-beta precursor protein (P05067 whole entry): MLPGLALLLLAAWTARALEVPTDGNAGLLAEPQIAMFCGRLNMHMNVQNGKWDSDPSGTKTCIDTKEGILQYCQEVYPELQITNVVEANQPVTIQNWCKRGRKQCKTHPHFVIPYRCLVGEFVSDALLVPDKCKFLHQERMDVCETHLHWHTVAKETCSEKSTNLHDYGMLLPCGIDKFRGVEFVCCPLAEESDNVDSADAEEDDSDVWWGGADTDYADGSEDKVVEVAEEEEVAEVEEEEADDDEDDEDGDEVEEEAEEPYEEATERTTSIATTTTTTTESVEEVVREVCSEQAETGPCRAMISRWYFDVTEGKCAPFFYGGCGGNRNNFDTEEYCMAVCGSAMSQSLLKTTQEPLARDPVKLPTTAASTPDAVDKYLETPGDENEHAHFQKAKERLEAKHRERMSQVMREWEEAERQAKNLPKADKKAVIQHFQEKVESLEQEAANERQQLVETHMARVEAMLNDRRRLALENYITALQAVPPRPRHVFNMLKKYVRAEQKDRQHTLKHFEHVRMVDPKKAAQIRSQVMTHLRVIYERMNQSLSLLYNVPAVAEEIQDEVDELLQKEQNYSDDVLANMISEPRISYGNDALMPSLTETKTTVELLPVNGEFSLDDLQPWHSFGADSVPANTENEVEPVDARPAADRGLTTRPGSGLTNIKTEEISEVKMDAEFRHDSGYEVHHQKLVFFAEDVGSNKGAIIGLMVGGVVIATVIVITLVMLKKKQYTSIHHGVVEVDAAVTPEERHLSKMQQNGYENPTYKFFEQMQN
smiles,measurement,setting,value
CN(C)c1ccc(-c2nc3ccc(I)cc3s2)cc1,Dose/organ,Mus musculus [1],0.2%
same,Dose/organ,Mus musculus [2],0.72%
same,Dose/organ,Mus musculus [3],2.93%
same,Dose/organ,Mus musculus [4],12.81%
same,Dose/organ,Mus musculus [5],0.21%
same,Dose/organ,Mus musculus [6],0.65%
same,Dose/organ,Mus musculus [7],0.9%
same,Dose/organ,Mus musculus [8],15.74%
same,Dose/organ,Mus musculus [9],0.01%
same,Dose/organ,Mus musculus [10],0.17%
same,Dose/organ,Mus musculus [11],0.59%
same,Dose/organ,Mus musculus [12],1.44%
same,Dose/organ,Mus musculus [13],12.89%
same,Dose/organ,Mus musculus [14],0.6%
same,Dose/organ,Mus musculus [15],0.05%
same,Dose/organ,Mus musculus [16],31.62%
same,Dose/organ,Mus musculus [17],3.8%
same,Dose/organ,Mus musculus [18],10.93%
same,Dose/organ,Mus musculus [19],12.8%
same,Dose/organ,Mus musculus [20],1.57%
same,Dose/organ,Mus musculus [21],0.54%
same,Dose/organ,Mus musculus [22],5.91%
same,Dose/organ,Mus musculus [23],0.33%
same,Dose/organ,Mus musculus [24],7.4%
same,Dose/organ,Mus musculus [25],1.79%
same,Dose/organ,Mus musculus [26],3.79%
same,Dose/organ,Mus musculus [27],2.23%
same,Dose/organ,Mus musculus [28],0.29%
same,Dose/organ,Mus musculus [29],17.81%
same,Dose/organ,Mus musculus [30],0.2%
same,Dose/organ,Mus musculus [31],0.17%
same,Dose/organ,Mus musculus [32],1.52%
same,Dose/organ,Mus musculus [33],0.06%
same,Dose/organ,Mus musculus [34],3.26%
same,Dose/organ,Mus musculus [35],3.2%
same,Dose/organ,Mus musculus [36],0.78%
same,Dose/organ,Mus musculus [37],5.42%
same,Dose/organ,Mus musculus [38],2.24%
same,Dose/organ,Mus musculus [39],9.21%
same,Dose/organ,Mus musculus [40],0.04%
same,Dose/organ,Mus musculus [41],0.03%
same,Ki,[42],> 5 µM
same,Dose/organ,Mus musculus [43],0.2%
same,Dose/organ,Mus musculus [44],0.01%
same,Dose/organ,Mus musculus [45],0.04%
same,Dose/organ,Mus musculus [46],0.3%
